Experimental data pooled from the literature.
Lines come from different studies, so protocols differ.
Target: Serine/threonine-protein kinase DCLK1 (DCLK1, Homo sapiens, UniProt O15075)
Residues used in one study (O15075 1-740): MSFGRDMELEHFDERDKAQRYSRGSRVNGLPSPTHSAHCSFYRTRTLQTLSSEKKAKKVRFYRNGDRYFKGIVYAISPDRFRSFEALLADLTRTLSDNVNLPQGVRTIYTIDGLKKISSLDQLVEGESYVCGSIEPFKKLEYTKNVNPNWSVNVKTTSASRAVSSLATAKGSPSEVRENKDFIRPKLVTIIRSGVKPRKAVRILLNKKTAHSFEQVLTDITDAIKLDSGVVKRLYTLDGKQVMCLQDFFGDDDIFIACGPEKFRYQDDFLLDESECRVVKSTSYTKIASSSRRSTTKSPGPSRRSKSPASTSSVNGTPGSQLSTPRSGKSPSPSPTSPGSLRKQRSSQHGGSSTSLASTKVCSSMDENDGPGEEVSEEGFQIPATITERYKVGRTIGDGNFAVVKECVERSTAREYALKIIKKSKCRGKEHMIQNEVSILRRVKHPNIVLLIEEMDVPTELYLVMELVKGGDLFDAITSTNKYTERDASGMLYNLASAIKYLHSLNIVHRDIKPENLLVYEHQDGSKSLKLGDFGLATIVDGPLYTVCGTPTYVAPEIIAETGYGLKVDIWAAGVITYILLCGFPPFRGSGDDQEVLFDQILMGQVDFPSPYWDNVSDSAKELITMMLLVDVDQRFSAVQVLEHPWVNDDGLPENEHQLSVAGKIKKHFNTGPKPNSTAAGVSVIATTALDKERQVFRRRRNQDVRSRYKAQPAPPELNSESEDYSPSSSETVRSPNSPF

CS(=O)(=O)Nc1cccc(-c2csc(NC(=O)CSc3nc4nccnc4c(=O)n3CCc3ccccc3)n2)c1  inhibition (enzyme activity; inhibitor; 10 µM): 1%
Cn1c2c(Cl)c(Cl)ccc2c2cc(N)[nH]c(=O)c21  ΔTm (thermal stability; DSF; 10 µM): 0.1 °C
Nc1ncnc2occ(-c3ccc(NC(=O)Nc4cc(C(F)(F)F)ccc4F)cc3)c12  remaining signal (cell-free assay; inhibitor; 20 µM): 80%
CC(=O)N1CCC(c2ccc(C(=O)NC(=N)N)cc2C(F)(F)F)CC1  remaining binding (cell-free assay; competition with immobilised ligand; 1 µM): 100%
Cn1c2c(c3ccc(Cl)c(Cl)c31)C(C#N)C1(CCN(C(=O)OC(C)(C)C)CC1)NC2=O (racemic)  ΔTm (thermal stability; DSF; 10 µM): 0 °C
Nc1cnc(N2CCc3cc(S(=O)(=O)Nc4c(F)cc(Cl)cc4F)cc(N4CCCC4=O)c32)nc1  remaining binding (cell-free assay; competition with immobilised ligand; 1 µM): 100%
Cc1ccc(C(=O)Nc2ccc(CN3CCN(C)CC3)c(C(F)(F)F)c2)cc1C#Cc1cnc2cccnn12  remaining activity (enzyme activity; inhibitor; 23.5 nM): 93%
Cn1c2c(Cl)c(Cl)ccc2c2cc[nH]c(=O)c21  ΔTm (thermal stability; DSF; 10 µM): -0.1 °C
O=C(Nc1cnn(-c2csc(C(=O)NC3COC3)c2)c1)Nc1ccccc1Cl  remaining activity (enzyme activity; inhibitor; 5 µM): 99.2%
Cc1c(NC(=O)c2cc(C(N)=O)nc3cc(F)ccc23)c(C(F)(F)F)nn1Cc1ccc(C(C)(C)C)cc1  remaining binding (cell-free assay; competition with immobilised ligand; 1 µM): 91%
Cn1c2c(c3ccc(Cl)c(Cl)c31)C(C#N)C1(CCOCC1)NC2=O (centres unmarked)  ΔTm (thermal stability; DSF; 10 µM): 0 °C
CC(C)(O)[C@H]1CC[C@H](Nc2ccc3ncc(-c4cccc(C(F)(F)F)c4)n3n2)CC1  remaining activity (enzyme activity; inhibitor; 1 µM): 93.4%
Cc1sc(C(=O)NC2COC2)cc1-n1cc(NC(=O)Nc2c(F)cccc2Cl)cn1  remaining activity (enzyme activity; inhibitor; 10 µM): 67.2%
O=C(CSc1nc2nccnc2c(=O)n1CCc1ccccc1)Nc1nccs1  inhibition (enzyme activity; inhibitor; 10 µM): 14%
